Among the data in ChEMBL document CHEMBL1124549, “N-azamonobactams. 2. Synthesis of some N-iminoacetic acid and N-glycyl analogues” (1989) are MIC values, retold here.

≈ marks a conversion by molar mass, not a printed value.

What all share (type): functional
Assay [1] concerns Serratia marcescens. The assay is described as follows: In vitro antibacterial activity against MOR-84-41 strain of Serratia marcescens. The method, boiled down:
(§1)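 Agar dilution on Mueller-Hinton agar holding 2-fold decreasing drug concentrations. Agar surfaces were spot-inoculated with (1-5) × 10^4 CFU per strain using a replicating device. Plates were incubated 18 h at 35 °C. MIC was recorded as the lowest concentration inhibiting growth of the strain.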

Assay [2] deals with Klebsiella pneumoniae. As to the kind of experiment: In vitro antibacterial activity against MOR-84-24 strain of Klebsiella pneumoniae. Summed up: as §1
In assay [3] the test system is Morganella morganii. The assay is described as follows: In vitro antibacterial activity against CMC-84-38 strain of Morganella morganii. Summed up: as §1
Assay [4] relates to Klebsiella pneumoniae. As to the kind of experiment: In vitro antibacterial activity against CMC-84-31 strain of Klebsiella pneumoniae. Summed up: as §1
Assay [5] deals with Morganella morganii. The assay is described as follows: In vitro antibacterial activity against MOR-84-45 strain of Morganella morganii. The method, boiled down:
as §1

Assay [6] has as its system Serratia marcescens. As to the kind of experiment: In vitro antibacterial activity against CMC-83-74 strain of Serratia marcescens. The method, boiled down:
as §1

Assay [7] in a line: In vitro antibacterial activity against IO-83-21 strain of Proteus rettgeri. The conditions noted are these: Providencia rettgeri. Summed up:
as §1

For assay [8], the system named is Escherichia coli. The assay is described as follows: In vitro antibacterial activity against CMC-84-50 strain of Escherichia coli. Summed up: as §1
The subject of assay [9] is Providencia stuartii. The assay is described as follows: In vitro antibacterial activity against CMC-83-3 strain of Providencia stuartii. Summed up: as §1
The subject of assay [10] is Morganella morganii. As to the kind of experiment: In vitro antibacterial activity against VGH-84-12 strain of Morganella morganii. Summed up: as §1
Assay [11] relates to Escherichia coli. The assay is described as follows: In vitro antibacterial activity against MOR-84-20 strain of Escherichia coli. The method, boiled down: as §1
Assay [12] concerns Citrobacter koseri. The assay is described as follows: In vitro antibacterial activity against J-82-24 strain of Citrobacter diversus. The method, boiled down:
as §1

Assay [13] deals with Escherichia coli. The assay is described as follows: In vitro antibacterial activity against VGH-84-19 strain of Escherichia coli. The method, boiled down:
as §1

The subject of assay [14] is Escherichia coli. As to the kind of experiment: In vitro antibacterial activity against ATCC 25922 strain of Escherichia coli. Summed up: as §1
The test system of assay [15] is Serratia marcescens. The assay is described as follows: In vitro antibacterial activity against IO-83-63 strain of Serratia marcescens. The method, boiled down:
as §1

Assay [16] has as its system Enterobacter cloacae. The assay is described as follows: In vitro antibacterial activity against VGH-84-39 strain of Enterobacter cloacae.
Assay [17] relates to Enterobacter cloacae. The assay is described as follows: In vitro antibacterial activity against K-84-10 strain of Enterobacter cloacae.
The subject of assay [18] is Enterobacter cloacae. As to the kind of experiment: In vitro antibacterial activity against MOR-84-30 strain of Enterobacter cloacae.
Assay [19] deals with Klebsiella pneumoniae. The assay is described as follows: In vitro antibacterial activity against IO-83-5 strain of Klebsiella pneumoniae. The method, boiled down:
as §1

For the molecule `C[C@H]1[C@H](NC(=O)/C(=N\OC(C)(C)C(=O)O)c2csc(N)n2)C(=O)N1S(=O)(=O)O` [AZTREONAM], the minimal inhibitory concentration (MIC) (in general, the smallest concentration in the dilution series that meets the test's criterion for growth inhibition) is 0.06 µg/mL (≈ 0.138 µM) in [1]; 0.06 µg/mL (≈ 0.138 µM) in [2]; 0.015 µg/mL (≈ 0.0344 µM) in [3]; 0.03 µg/mL (≈ 0.0689 µM) in assay [4]; 0.015 µg/mL (≈ 0.0344 µM) in [5]; 0.25 µg/mL (≈ 0.574 µM) in assay [6]. Moreover, the minimum inhibitory concentration (MIC) in assay [7] is 0.002 µg/mL (≈ 0.00459 µM); in assay [8] it was 0.06 µg/mL (≈ 0.138 µM); in assay [9], 0.015 µg/mL (≈ 0.0344 µM); in assay [10], 0.03 µg/mL (≈ 0.0689 µM); in assay [11] it was 0.06 µg/mL (≈ 0.138 µM); in assay [12] it was 0.03 µg/mL (≈ 0.0689 µM). For the same molecule, the MIC in assay [13] and in assay [14] was 0.06 µg/mL (≈ 0.138 µM) in each case.

In the case of `C=CCOC(=O)CNN1CC(NC(=O)/C(=N/OC)c2csc(N)n2)C1=O` (stereo unspecified), the MIC in assay [1] amounted to 32 µg/mL (≈ 83.7 µM); in [2] it was 16 µg/mL (≈ 41.8 µM); in [15] it was 32 µg/mL (≈ 83.7 µM); in assay [16], 16 µg/mL (≈ 41.8 µM); in [3] it was 32 µg/mL (≈ 83.7 µM); in assay [4], 8 µg/mL (≈ 20.9 µM). For the same molecule, the minimum inhibitory concentration (MIC) came out at 128 µg/mL (≈ 335 µM) in [5]; 128 µg/mL (≈ 335 µM) in [6]; 0.5 µg/mL (≈ 1.31 µM) in [7]; 4 µg/mL (≈ 10.5 µM) in assay [8]; 32 µg/mL (≈ 83.7 µM) in assay [9]; 64 µg/mL (≈ 167 µM) in assay [10]. Further, the minimum inhibitory concentration (MIC) came to 8 µg/mL (≈ 20.9 µM) in assay [11]; 16 µg/mL (≈ 41.8 µM) in assay [12]; 8 µg/mL (≈ 20.9 µM) in [17]; 8 µg/mL (≈ 20.9 µM) in [13]; 64 µg/mL (≈ 167 µM) in assay [18]; 8 µg/mL (≈ 20.9 µM) in assay [14]. The same molecule gave an MIC in [19] of 8 µg/mL (≈ 20.9 µM).

For the molecule `CO/N=C(/C(=O)NC1CN(NCC(=O)O)C1=O)c1csc(N)n1` (stereo unspecified), the MIC in assay [1], in assay [2], in assay [15], in [16], in [3] and in [4] was > 128 µg/mL throughout. Besides, the minimal inhibitory concentration (MIC) is > 128 µg/mL in assay [5]; > 128 µg/mL in [6]; 64 µg/mL (≈ 187 µM) in [7]; > 128 µg/mL in assay [8]; > 128 µg/mL in assay [9]; > 128 µg/mL in [10]. In addition, the MIC in [11], in assay [12], in [17], in [13], in assay [18] and in [14] was > 128 µg/mL throughout. In addition, in assay [19], the minimal inhibitory concentration (MIC) is > 128 µg/mL.

Consider `CO/N=C(/C(=O)NC1CN(/N=C/C(=O)O)C1=O)c1csc(N)n1` (stereo unspecified), for which the minimum inhibitory concentration (MIC) was 4 µg/mL (≈ 11.8 µM) in assay [1]; 8 µg/mL (≈ 23.5 µM) in assay [2]; 8 µg/mL (≈ 23.5 µM) in assay [15]; 8 µg/mL (≈ 23.5 µM) in assay [16]; 8 µg/mL (≈ 23.5 µM) in assay [3]; 2 µg/mL (≈ 5.88 µM) in assay [4]. The MIC in [5] was 16 µg/mL (≈ 47 µM); in [6], 16 µg/mL (≈ 47 µM); in [7], 0.12 µg/mL (≈ 0.353 µM); in assay [8], 2 µg/mL (≈ 5.88 µM); in assay [9], 2 µg/mL (≈ 5.88 µM); in assay [10] it was 4 µg/mL (≈ 11.8 µM). Besides, the minimum inhibitory concentration (MIC) amounted to 2 µg/mL (≈ 5.88 µM) in assay [11]; 4 µg/mL (≈ 11.8 µM) in [12]; 4 µg/mL (≈ 11.8 µM) in assay [17]; 2 µg/mL (≈ 5.88 µM) in assay [13]; 32 µg/mL (≈ 94 µM) in [18]; 8 µg/mL (≈ 23.5 µM) in assay [14]. Besides, the MIC in assay [19] was found to be 4 µg/mL (≈ 11.8 µM).
